Results taken from ChEMBL document CHEMBL2439973, “Discovery of VU0409106: A negative allosteric modulator of mGlu5 with activity in a mouse model of anxiety” (Bioorg Med Chem Lett, 2013).
The source made the active and inactive calls. No cut-off for these calls is given here.

How the values were obtained:
[1] = system: Brain; experiment: Tmax in CD-1 mouse brain at 10 mg/kg, ip by LC-MS/MS analysis; type: ADME, organism-based; design: dose 10 mg/kg, route intraperitoneal; conditions: in vivo
[2] = organism: Oryctolagus cuniculus; experiment: Displacement of [3H]-alpha,beta-Methylene-ATP from purinergic P2x receptor in rabbit urinary bladder at 10 uM relative to control
[3] = molecular target: Prostaglandin E2 receptor EP4 subtype (Homo sapiens) (UniProt P35408); experiment: Displacement of [3H]-PGE2 from human recombinant prostanoid EP4 receptor expressed in rat Chem-1 cells at 10 uM relative to control; type: cell-based
Sequence of Prostaglandin E2 receptor EP4 subtype (Homo sapiens) (P35408 whole entry): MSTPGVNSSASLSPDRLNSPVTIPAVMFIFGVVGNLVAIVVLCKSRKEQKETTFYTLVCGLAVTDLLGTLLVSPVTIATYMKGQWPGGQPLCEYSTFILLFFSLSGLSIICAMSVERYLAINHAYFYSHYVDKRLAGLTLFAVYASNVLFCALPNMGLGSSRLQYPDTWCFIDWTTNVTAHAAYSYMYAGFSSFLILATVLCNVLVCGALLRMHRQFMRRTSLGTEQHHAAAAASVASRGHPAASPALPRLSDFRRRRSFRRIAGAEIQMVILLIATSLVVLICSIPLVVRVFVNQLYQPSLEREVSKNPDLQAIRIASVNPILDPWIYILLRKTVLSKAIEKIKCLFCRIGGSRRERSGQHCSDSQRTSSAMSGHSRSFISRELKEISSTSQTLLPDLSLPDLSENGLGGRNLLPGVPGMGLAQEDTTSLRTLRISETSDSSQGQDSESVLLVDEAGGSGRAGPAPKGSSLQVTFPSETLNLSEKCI

[4] = system: Plasma; experiment: Cmax in CD-1 mouse plasma at 10 mg/kg, ip by LC-MS/MS analysis; type: ADME, organism-based; design: dose 10 mg/kg, route intraperitoneal; conditions: in vivo
[5] = molecular target: Sodium-dependent serotonin transporter (Homo sapiens) (UniProt P31645); experiment: Displacement of [3H]-Paroxetine from human recombinant SERT expressed in HEK293 cells at 10 uM relative to control; type: cell-based
Sequence of Sodium-dependent serotonin transporter (Homo sapiens) (P31645 whole entry, looked up): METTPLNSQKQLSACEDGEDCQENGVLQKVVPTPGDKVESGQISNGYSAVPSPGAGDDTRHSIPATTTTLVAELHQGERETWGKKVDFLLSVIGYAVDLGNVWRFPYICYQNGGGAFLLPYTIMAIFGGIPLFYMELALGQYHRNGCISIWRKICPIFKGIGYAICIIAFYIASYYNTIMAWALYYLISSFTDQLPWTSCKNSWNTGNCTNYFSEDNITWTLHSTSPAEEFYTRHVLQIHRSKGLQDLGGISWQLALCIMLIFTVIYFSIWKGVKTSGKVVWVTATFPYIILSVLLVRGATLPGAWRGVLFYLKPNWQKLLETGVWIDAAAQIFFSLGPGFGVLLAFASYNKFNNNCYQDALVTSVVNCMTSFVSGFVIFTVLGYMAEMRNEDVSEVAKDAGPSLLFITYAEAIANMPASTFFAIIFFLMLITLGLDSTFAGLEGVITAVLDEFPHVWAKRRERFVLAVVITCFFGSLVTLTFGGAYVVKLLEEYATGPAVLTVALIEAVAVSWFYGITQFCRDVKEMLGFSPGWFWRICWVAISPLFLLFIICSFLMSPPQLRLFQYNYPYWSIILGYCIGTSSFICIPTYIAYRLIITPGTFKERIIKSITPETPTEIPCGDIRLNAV

[6] = molecular target: Acetylcholine receptor subunit alpha (Homo sapiens) (UniProt P02708); experiment: Displacement of [125I]-alpha-Bungarotoxin from nicotinic acetylcholine alpha1 receptor bungarotoxin binding site in human RD cells at 10 uM relative to control; type: cell-based
In short: (§1)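 Tested once at 10 μM in a commercial radioligand binding panel of 68 GPCRs, ion channels, kinases and transporters. Activity is given as displacement of each radioligand relative to control.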

[7] = molecular target: Alpha-1B adrenergic receptor (Rattus norvegicus) (UniProt P15823); experiment: Displacement of [3H]-Prazosin from adrenergic alpha1B receptor in rat liver at 10 uM relative to control
Sequence of Alpha-1B adrenergic receptor (Rattus norvegicus) (P15823 whole entry): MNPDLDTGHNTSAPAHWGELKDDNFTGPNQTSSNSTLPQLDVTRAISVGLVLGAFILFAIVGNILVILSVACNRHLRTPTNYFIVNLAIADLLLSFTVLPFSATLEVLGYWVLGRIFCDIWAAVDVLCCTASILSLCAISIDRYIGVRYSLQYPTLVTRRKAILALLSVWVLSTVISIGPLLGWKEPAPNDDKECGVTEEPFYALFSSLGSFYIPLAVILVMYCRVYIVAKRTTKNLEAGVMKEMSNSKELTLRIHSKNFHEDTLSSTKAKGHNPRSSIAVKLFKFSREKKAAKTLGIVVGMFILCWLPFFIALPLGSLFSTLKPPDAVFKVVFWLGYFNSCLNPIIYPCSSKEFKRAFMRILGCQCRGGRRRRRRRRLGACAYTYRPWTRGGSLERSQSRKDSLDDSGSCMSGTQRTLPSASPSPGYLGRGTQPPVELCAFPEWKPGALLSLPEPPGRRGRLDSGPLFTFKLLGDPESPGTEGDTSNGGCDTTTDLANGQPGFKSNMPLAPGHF

[8] = molecular target: Sigma non-opioid intracellular receptor 1 (Homo sapiens) (UniProt Q99720); experiment: Displacement of [3H]-Haloperidol from sigma1 receptor in human Jurkat cells at 10 uM relative to control; type: cell-based; in short: as §1
[9] = molecular target: Kappa-type opioid receptor (Homo sapiens) (UniProt P41145); experiment: Displacement of [3H]-Diprenorphine from human recombinant kappa receptor expressed in HEK293 cells at 10 uM relative to control; type: cell-based; in short: as §1
Sequence of Kappa-type opioid receptor (Homo sapiens) (P41145 whole entry): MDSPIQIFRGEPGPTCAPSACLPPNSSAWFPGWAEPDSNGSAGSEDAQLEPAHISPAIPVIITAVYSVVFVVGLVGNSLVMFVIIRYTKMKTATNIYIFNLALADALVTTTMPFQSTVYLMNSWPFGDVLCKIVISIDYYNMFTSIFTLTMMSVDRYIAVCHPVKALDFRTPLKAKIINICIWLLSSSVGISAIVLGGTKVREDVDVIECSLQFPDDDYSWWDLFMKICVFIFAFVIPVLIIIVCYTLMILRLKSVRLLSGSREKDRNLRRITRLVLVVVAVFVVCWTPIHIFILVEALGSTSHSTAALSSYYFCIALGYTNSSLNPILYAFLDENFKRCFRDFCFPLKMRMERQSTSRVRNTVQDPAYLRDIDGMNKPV

[10] = organism: Rattus norvegicus; experiment: Displacement of [125I]-Omega-Conotoxin GVIA from N-type calcium channel in rat frontal brain at 10 uM relative to control; in short: as §1
[11] = system: CHO-K1; experiment: Displacement of [125I]-2-Iodomelatonin from human recombinant MT1 receptor expressed in CHO-K1 cells at 10 uM relative to control; type: cell-based; in short: as §1
[12] = molecular target: Muscarinic acetylcholine receptor M2 (Homo sapiens) (UniProt P08172); experiment: Displacement of [3H]-N-Methylscopolamine from human recombinant muscarinic M2 receptor expressed in CHO-K1 cells at 10 uM relative to control; type: cell-based; in short: as §1
Sequence of Muscarinic acetylcholine receptor M2 (Homo sapiens) (P08172 whole entry): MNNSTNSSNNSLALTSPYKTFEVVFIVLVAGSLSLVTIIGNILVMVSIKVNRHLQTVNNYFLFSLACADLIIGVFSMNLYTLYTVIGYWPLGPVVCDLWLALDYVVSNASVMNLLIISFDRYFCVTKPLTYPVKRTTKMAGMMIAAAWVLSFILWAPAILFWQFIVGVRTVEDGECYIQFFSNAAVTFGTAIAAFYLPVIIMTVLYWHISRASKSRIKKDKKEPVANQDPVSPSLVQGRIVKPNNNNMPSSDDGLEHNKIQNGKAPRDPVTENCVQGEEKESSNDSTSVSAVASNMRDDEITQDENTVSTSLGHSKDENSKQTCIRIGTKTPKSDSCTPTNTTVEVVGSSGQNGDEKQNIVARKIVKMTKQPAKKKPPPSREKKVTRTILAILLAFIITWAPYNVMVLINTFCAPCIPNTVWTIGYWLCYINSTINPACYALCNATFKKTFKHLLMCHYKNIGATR

[13] = molecular target: Neuropeptide Y receptor type 1 (Homo sapiens) (UniProt P25929); experiment: Displacement of [125I]-Peptide YY from neuropeptide Y Y1 receptor in human SK-N-MC cells at 10 uM relative to control; type: cell-based; in short: as §1
Sequence of Neuropeptide Y receptor type 1 (Homo sapiens) (P25929 whole entry): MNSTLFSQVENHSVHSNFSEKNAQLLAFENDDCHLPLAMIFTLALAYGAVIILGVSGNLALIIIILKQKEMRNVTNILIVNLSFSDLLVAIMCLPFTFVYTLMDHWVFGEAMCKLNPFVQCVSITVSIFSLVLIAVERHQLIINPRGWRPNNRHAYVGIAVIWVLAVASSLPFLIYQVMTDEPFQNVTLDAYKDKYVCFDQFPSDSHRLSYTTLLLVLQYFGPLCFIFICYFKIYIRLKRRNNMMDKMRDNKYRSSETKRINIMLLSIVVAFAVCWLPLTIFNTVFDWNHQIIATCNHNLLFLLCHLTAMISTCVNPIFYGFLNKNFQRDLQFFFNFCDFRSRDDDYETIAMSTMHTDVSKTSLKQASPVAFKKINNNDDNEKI

[14] = molecular target: Metabotropic glutamate receptor 6 (Rattus norvegicus) (UniProt P35349); experiment: Allosteric modulation of rat mGlu6 receptor expressed in HEK293 cells coexpressing G protein-activated inward rectifier potassium channel assessed as effect on glutamate-induced thallium flux at 10 uM; type: cell-based
[15] = system: Plasma; experiment: Tmax in CD-1 mouse plasma at 10 mg/kg, ip by LC-MS/MS analysis; type: ADME, organism-based; design: dose 10 mg/kg, route intraperitoneal; conditions: in vivo
[16] = organism: Rattus norvegicus; experiment: Displacement of [3H]-Idazoxan from central-type imidazoline I2 receptor in rat cerebral cortex at 10 uM relative to control; type: tissue-based; in short: as §1
[17] = system: Mus musculus; experiment: Anxiolytic activity in Harlan CD-1 mouse assessed as inhibition of marble burying behavior at >= 3 mg/kg, ip; type: functional, organism-based; design: dose 3 mg/kg
In short: (§2)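 Marble burying in mice with deep bedding; compound given IP at a range of doses with 15 min pretreatment, n = 8 per dose; marbles buried counted, brain samples collected right after testing for exposure; comparison to vehicle by Dunnett's test.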

[18] = molecular target: Adenosine receptor A2a (Homo sapiens) (UniProt P29274); experiment: Displacement of [3H]-CGS-21680 from human recombinant adenosine A2A receptor expressed in HEK293 cells at 10 uM relative to control; type: cell-based; in short: as §1
Sequence of Adenosine receptor A2a (Homo sapiens) (P29274 whole entry): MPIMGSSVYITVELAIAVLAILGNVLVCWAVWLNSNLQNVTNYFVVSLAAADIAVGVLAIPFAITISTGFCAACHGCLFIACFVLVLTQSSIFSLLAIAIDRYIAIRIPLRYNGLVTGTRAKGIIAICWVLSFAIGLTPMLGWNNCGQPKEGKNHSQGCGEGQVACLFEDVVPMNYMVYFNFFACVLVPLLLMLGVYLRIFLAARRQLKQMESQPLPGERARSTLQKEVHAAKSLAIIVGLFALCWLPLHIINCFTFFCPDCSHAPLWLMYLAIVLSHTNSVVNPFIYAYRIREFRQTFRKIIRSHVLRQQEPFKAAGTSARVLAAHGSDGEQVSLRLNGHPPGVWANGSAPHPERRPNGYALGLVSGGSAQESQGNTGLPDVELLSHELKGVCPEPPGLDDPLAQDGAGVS

[19] = molecular target: D(3) dopamine receptor (Homo sapiens) (UniProt P35462); experiment: Displacement of [3H]-Spiperone from human recombinant dopamine D3 receptor expressed in CHO cells at 10 uM relative to control; type: cell-based
Sequence of D(3) dopamine receptor (Homo sapiens) (P35462 whole entry): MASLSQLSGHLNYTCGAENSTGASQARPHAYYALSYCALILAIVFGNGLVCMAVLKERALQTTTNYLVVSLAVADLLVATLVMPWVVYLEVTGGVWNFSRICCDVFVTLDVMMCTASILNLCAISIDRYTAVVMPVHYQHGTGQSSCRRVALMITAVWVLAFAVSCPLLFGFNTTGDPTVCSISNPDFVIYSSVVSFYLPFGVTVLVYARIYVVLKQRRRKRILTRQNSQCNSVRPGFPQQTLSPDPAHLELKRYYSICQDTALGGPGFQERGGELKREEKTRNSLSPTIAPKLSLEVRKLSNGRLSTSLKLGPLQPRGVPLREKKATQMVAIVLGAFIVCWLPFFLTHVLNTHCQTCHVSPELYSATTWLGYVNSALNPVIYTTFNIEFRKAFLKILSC

[20] = organism: Rattus norvegicus; experiment: Displacement of [3H]-Muscimol from central-type GABAA receptor muscimol binding site in cerebellum-less rat brain homogenate at 10 uM relative to control; type: tissue-based; in short: as §1
[21] = molecular target: Adenosine receptor A3 (Homo sapiens) (UniProt P0DMS8); experiment: Displacement of [125I]-AB-MECA from human recombinant adenosine A3 receptor expressed in CHO-K1 cells at 10 uM relative to control; type: cell-based; in short: as §1
[22] = system: IMR-32; experiment: Displacement of [125I] Epibatidine from nicotinic acetylcholine receptor in human IMR32 cells at 10 uM relative to control; type: cell-based; in short: as §1
[23] = molecular target: 5-hydroxytryptamine receptor 2B (Homo sapiens) (UniProt P41595); experiment: Displacement of [3H]-Lysergic acid diethylamide from human recombinant 5-HT2B receptor expressed in CHO-K1 cells at 10 uM relative to control; type: cell-based; in short: as §1
[24] = system: Mus musculus; experiment: Anxiolytic activity in ip dosed Harlan CD-1 mouse assessed as inhibition of marble burying behavior; type: functional, organism-based; in short: as §2
[25] = organism: Rattus norvegicus; experiment: Displacement of [125I]-Triiodothyronine from thyroid hormone receptor in rat liver at 10 uM relative to control; in short: as §1
[26] = molecular target: Endothelin receptor type B (Homo sapiens) (UniProt P24530); experiment: Displacement of [125I]-Endothelin-1 from human recombinant ETB receptor expressed in CHO-K1 cells at 10 uM relative to control; type: cell-based; in short: as §1
[27] = system: Brain; experiment: Fraction unbound in mouse brain homogenates by equilibrium dialysis technique; type: ADME, tissue-based; conditions: brain homogenate
[28] = molecular target: Alpha-1A adrenergic receptor (Rattus norvegicus) (UniProt P43140); experiment: Displacement of [3H]-Prazosin from adrenergic alpha1A receptor in rat submaxillary gland at 10 uM relative to control; type: tissue-based
Sequence of Alpha-1A adrenergic receptor (Rattus norvegicus) (P43140 whole entry): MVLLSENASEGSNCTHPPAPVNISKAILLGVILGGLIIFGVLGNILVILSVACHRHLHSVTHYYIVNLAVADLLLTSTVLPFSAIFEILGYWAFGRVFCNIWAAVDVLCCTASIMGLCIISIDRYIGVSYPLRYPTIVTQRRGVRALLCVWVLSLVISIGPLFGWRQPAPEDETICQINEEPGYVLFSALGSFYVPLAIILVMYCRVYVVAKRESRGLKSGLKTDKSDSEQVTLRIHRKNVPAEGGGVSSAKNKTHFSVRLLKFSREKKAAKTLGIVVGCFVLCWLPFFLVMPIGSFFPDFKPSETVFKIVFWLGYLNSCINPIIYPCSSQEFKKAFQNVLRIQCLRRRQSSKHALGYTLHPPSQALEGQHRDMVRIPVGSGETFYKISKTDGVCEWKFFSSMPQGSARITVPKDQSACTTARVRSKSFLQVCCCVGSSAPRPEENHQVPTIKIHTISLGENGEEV

[29] = molecular target: Glutamate NMDA receptor (Rattus norvegicus) (UniProt P35439+Q00959+Q00960+Q00961+Q62645+Q8VHN2+Q9R1M7); experiment: Displacement of [3H]-TCP from NMDA receptor phencyclidine binding site in rat cerebral cortex at 10 uM relative to control; type: tissue-based
[30] = molecular target: Endothelin-1 receptor (Homo sapiens) (UniProt P25101); experiment: Displacement of [125I]-Endothelin-1 from human recombinant ETA receptor expressed in CHO-K1 cells at 10 uM relative to control; type: cell-based; in short: as §1
[31] = molecular target: Sodium-dependent dopamine transporter (Homo sapiens) (UniProt Q01959); experiment: Displacement of [125I]-RTI-55 from human recombinant DAT expressed in CHO-K1 cells at 10 uM relative to control; type: cell-based; in short: as §1
Sequence of Sodium-dependent dopamine transporter (Homo sapiens) (Q01959 whole entry): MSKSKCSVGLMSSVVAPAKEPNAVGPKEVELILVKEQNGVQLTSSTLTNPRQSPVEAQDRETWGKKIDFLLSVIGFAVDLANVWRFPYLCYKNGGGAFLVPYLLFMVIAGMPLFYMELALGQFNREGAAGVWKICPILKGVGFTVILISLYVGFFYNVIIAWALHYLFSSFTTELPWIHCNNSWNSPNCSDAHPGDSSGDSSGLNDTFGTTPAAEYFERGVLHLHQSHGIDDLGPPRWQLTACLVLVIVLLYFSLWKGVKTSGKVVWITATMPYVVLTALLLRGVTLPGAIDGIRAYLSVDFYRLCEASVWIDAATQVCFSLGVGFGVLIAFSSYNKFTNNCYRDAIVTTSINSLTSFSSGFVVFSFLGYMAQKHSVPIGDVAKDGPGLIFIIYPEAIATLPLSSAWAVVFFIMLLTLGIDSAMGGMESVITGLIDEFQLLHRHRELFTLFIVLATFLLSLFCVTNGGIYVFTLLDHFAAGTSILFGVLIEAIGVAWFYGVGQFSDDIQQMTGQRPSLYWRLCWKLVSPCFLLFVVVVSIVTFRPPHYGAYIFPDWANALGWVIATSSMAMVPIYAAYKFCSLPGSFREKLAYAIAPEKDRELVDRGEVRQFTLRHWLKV

[32] = Ratio of drug level in brain to plasma in CD-1 mouse at 10 mg/kg, ip by LC-MS/MS analysis; type: ADME, organism-based; design: dose 10 mg/kg, route intraperitoneal; conditions: brain and plasma, read-out: BPR
[33] = molecular target: Metabotropic glutamate receptor 8 (Rattus norvegicus) (UniProt P70579); experiment: Allosteric modulation of rat mGlu8 receptor expressed in HEK293 cells coexpressing G protein-activated inward rectifier potassium channel assessed as effect on glutamate-induced thallium flux at 10 uM; type: cell-based
[34] = organism: Rattus norvegicus; experiment: Displacement of [35S]-ATP-alpha-S from purinergic P2Y receptor in rat brain at 10 uM relative to control; type: tissue-based; in short: as §1

Cc1csc(NC(=O)c2cc(F)cc(Oc3cncnc3)c2)n1
Tmax [1]: 15 min
inhibition [2]: > 35%
inhibition [3]: > 35%
Cmax [4]: 1450 ng/mL
inhibition [5]: > 35%
inhibition [6]: > 35%
inhibition [7]: > 35%
inhibition [8]: > 35%
inhibition [9]: > 35%
inhibition [10]: > 35%
inhibition [11]: > 35%
inhibition [12]: > 35%
inhibition [13]: > 35%
Activity [14]: inactive
Tmax [15]: 15 min
inhibition [16]: > 35%
inhibition [17]: Active
inhibition [18]: > 35%
inhibition [19]: > 35%
inhibition [20]: > 35%
inhibition [21]: > 35%
inhibition [22]: > 35%
inhibition [23]: > 35%
inhibition [24]: Dose-dependent effect
inhibition [25]: > 35%
inhibition [26]: > 35%
Fu [27]: 0.082
inhibition [28]: > 35%
inhibition [29]: > 35%
inhibition [30]: > 35%
inhibition [31]: > 35%
Kp [32]: 0.99
Activity [33]: inactive
inhibition [34]: > 35%
